Calls of active or inactive are those of the source. No cut-off for these calls is given here. Some results are limits rather than exact numbers.

Data set [1] has as its target T1, von Hippel-Lindau disease tumor suppressor/Histone-lysine N-methyltransferase EZH2 (Homo sapiens, UniProt Q15910+P40337). As to the kind of experiment: PROTAC activity at VHL/EZH2 degradation in hMLLr AML cell line EOL1 cells assessed as protein degradation at 1 uM measured after 24 hrs by Western blot analysis. It is filed as cell-based. The method in brief:
(§1)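 Cells were seeded at 0.5–2 million per well and treated for 24 h, or for the stated times at 300 nM in the time course. Lysis was in RIPA with protease inhibitors; ~10 μg protein was run on SDS-PAGE and blotted to PVDF. Detection used fluorescent immunoblotting for EZH2, EED and SUZ12, with β-actin as loading control. Blots are representative of two biological experiments.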

The target in data set [2] is von Hippel-Lindau disease tumor suppressor/Polycomb protein EED (Homo sapiens) (UniProt O75530+P40337). The data set is described as follows: PROTAC activity at VHL/EED degradation in MLLr AML cell line human EOL1 cells assessed as protein degradation at 1 to 1000 nM measured after 1 to 24 hrs by Western blot analysis. The format is cell-based. The note with it: dose 1-1000 nM, time 1-24 hrs. Summed up: as §1
On the technique in general: Immunoblotting shows a protein as a band on a membrane.

Data set [3] addresses T1, von Hippel-Lindau disease tumor suppressor/Histone-lysine N-methyltransferase EZH2. As to the kind of experiment: PROTAC activity at VHL/EZH2 degradation in MLLr AML cell line human EOL1 cells assessed as protein degradation at 0.5 uM measured after 24 hrs in presence of 5 uM EPZ-6438 by Western blot analysis. It is filed as cell-based. Summed up: (§2)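 EOL-1 cells were pre-treated for 2 h with MLN4924 (0.05 μM), EPZ-6438 (5 μM) or VHL-1 (5 μM), then given 0.5 μM degrader for 24 h. EZH2 was assessed by Western blot against β-actin. Blots are representative of two biological experiments.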

For data set [4] the target is unchanged. The data set is described as follows: PROTAC activity at VHL/EZH2 degradation in MLLr AML cell line human EOL1 cells assessed as protein degradation at 0.5 uM measured after 24 hrs in presence of 5 uM VHL-1 by Western blot analysis. The format is cell-based. The method in brief: as §2
The target of data set [5] is Histone-lysine N-methyltransferase EHMT2 (Homo sapiens) (UniProt Q96KQ7). The data set is described as follows: Inhibition of human G9a assessed as methyltransferase activity using Histone H3 as substrate at 10 uM by radioisotope based MT HotSpot assay relative to control. The method in brief: (§3)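 Radioisotope-based methyltransferase assay (MT HotSpot) run by a contract lab. Compound was tested at 10 μM against a panel of 20 methyltransferases, in duplicate. Values are means ± SD of two replicates.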

For data set [6], the target named is Histone-lysine N-methyltransferase, H3 lysine-36 specific (Homo sapiens) (UniProt Q96L73). The data set is described as follows: Inhibition of human NSD1 assessed as methyltransferase activity using Nucleosomes as substrate at 10 uM by radioisotope based MT HotSpot assay relative to control. Summed up:
as §3

For data set [7], the target named is Protein arginine N-methyltransferase 3 (Homo sapiens) (UniProt O60678). The data set is described as follows: Inhibition of human PRMT3 assessed as methyltransferase activity using Histone H3 as substrate at 10 uM by radioisotope based MT HotSpot assay relative to control. The method in brief: as §3
Protein arginine N-methyltransferase 3 (Homo sapiens), sequence (O60678 2-531 limits assumed): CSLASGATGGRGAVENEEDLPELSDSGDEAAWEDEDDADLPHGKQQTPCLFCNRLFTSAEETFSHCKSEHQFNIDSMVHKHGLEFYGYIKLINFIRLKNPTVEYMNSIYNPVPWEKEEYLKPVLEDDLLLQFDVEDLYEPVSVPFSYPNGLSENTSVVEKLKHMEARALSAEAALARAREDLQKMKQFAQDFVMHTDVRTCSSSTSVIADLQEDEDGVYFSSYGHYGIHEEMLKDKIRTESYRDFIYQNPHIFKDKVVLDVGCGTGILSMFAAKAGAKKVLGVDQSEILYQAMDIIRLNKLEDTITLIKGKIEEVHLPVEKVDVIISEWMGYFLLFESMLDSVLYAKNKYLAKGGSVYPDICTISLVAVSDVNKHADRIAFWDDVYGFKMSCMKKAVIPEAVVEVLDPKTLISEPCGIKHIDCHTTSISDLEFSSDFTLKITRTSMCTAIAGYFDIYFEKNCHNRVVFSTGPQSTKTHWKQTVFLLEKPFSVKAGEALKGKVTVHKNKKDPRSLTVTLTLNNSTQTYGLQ
Data set [8] has as its target PRMT5/MEP50 complex (Homo sapiens) (UniProt O14744+Q9BQA1). As to the kind of experiment: Inhibition of human PRMT5/MEP50 assessed as methyltransferase activity using Histone H2A as substrate at 10 uM by radioisotope based MT HotSpot assay relative to control. It is filed as protein-complex assay. Summed up: as §3
Data set [9] addresses Protein arginine N-methyltransferase 8 (Homo sapiens) (UniProt Q9NR22). The data set is described as follows: Inhibition of human PRMT8 assessed as methyltransferase activity using Histone H4 as substrate at 10 uM by radioisotope based MT HotSpot assay relative to control. Summed up:
as §3

Data set [10] concerns the target N-lysine methyltransferase KMT5A (Homo sapiens) (UniProt Q9NQR1). As to the kind of experiment: Inhibition of human SET8 assessed as methyltransferase activity using Nucleosomes as substrate at 10 uM by radioisotope based MT HotSpot assay relative to control. Summed up: as §3
Data set [11] concerns the target Histone-lysine N-methyltransferase SUV39H1 (Homo sapiens) (UniProt O43463). As to the kind of experiment: Inhibition of human SUV39H1 assessed as methyltransferase activity using Histone H3 as substrate at 10 uM by radioisotope based MT HotSpot assay relative to control. The method in brief: as §3
In data set [12] the target is Histone-lysine N-methyltransferase EZH2 (Homo sapiens) (UniProt Q15910). The data set is described as follows: Inhibition of human EZH2 assessed as methyltransferase activity using Core Histone as substrate at 10 uM by radioisotope based MT HotSpot assay relative to control. The method in brief:
as §3

In data set [13] the target is T1, von Hippel-Lindau disease tumor suppressor/Histone-lysine N-methyltransferase EZH2. The data set is described as follows: PROTAC activity at VHL/EZH2 degradation in MLLr AML cell line human EOL1 cells assessed as protein degradation at 0.1 uM measured after 24 hrs by Western blot analysis. The format is cell-based. Summed up:
as §1

Data set [14] shares this target. As to the kind of experiment: PROTAC activity at VHL/EZH2 degradation in MLLr AML cell line human EOL1 cells assessed as protein degradation at 0.3 uM measured after 24 hrs by Western blot analysis. The format is cell-based. The method in brief:
as §1

For a further data set, the system named is EOL1. As to the kind of experiment: Anti-proliferative activity against human EOL1 cells assessed as cell viability measured after 5 days incubation by CCK-8 assay. The format is functional, cell-based. The following applies: EOL1, 120 h. Summed up: (§4)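 Cells plated at 3,000–10,000 per well and exposed to serial dilutions for 5 days at 37 °C. CCK-8 (1x) was added for 2–4 h, with absorbance read at 450 nm against a 690 nm reference. IC50 was taken from curve fits. Leukemia lines were grown in RPMI-1640, K562 in IMDM and MDA-MB-468 in DMEM, all with 10 % FBS. Values are means ± SD of two biological experiments (three for BT549 and MDA-MB-468).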

In data set [15] the target is T1, von Hippel-Lindau disease tumor suppressor/Histone-lysine N-methyltransferase EZH2. As to the kind of experiment: PROTAC activity at VHL/EZH2 degradation in human RS4-11 cells assessed as protein degradation at 0.1 uM measured after 24 hrs by Western blot analysis. The format is cell-based. The method in brief: as §1
The target is the same in data set [16]. As to the kind of experiment: PROTAC activity at VHL/EZH2 degradation in human RS4-11 cells assessed as protein degradation at 0.3 uM measured after 24 hrs by Western blot analysis. The format is cell-based. Summed up:
as §1

For data set [17] the target is unchanged. The data set is described as follows: PROTAC activity at VHL/EZH2 degradation in human BT-549 cells assessed as protein degradation at 0.1 to 3 uM measured after 48 hrs by Western blot analysis. The following applies: dose 0.1-3 µM. The format is cell-based. Summed up:
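BT549 (RPMI-1640) and MDA-MB-468 (DMEM) cells were treated for 48 h. RIPA lysates (~10 μg) were immunoblotted for EZH2 with β-actin as loading control. Blots are representative of three biological experiments.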

Another data set deals with MDA-MB-468. As to the kind of experiment: Anti-proliferative activity against human MDA-MB-468 cells assessed as cell growth inhibition measured after 5 days incubation by CCK-8 assay. The note with it: MDA-MB-468, 120 h. It is filed as functional, cell-based. Summed up:
as §4

A further data set has as its system BT-549. The data set is described as follows: Inhibition of cell growth in human BT-549 cell spheroid TNBC model assessed as reduction in size of spheroid at 2.5 to 20 uM measured after 5 days by 3D cell culture assay. The note with it: dose 2.5-20 µM, time 5.0 day. The format is functional, cell-based. The method in brief: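 BT549 cells were coated with nanoshuttle (1 μL per 2000 cells, 24 h) and magnetically levitated in low-adhesion plates. They were grown 7 days at 37 °C until a single solid spheroid formed, then treated 5 d with compound or DMSO. Spheroid area was measured from images, and viability by CellTiter-Glo 3D. Data are means ± SD of three biological experiments, analysed by one-way ANOVA.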

A short description of data set [18]: Toxicity in mouse at 50 mg/kg, ip measured after 4 hrs. The following applies: in vivo. It is filed as organism-based.
Data set [19] in a line: Plasma concentration in mouse at 50 mg/kg, ip measured after 9 hrs. The note with it: in vivo.

T1 sequence (P40337 whole entry, looked up): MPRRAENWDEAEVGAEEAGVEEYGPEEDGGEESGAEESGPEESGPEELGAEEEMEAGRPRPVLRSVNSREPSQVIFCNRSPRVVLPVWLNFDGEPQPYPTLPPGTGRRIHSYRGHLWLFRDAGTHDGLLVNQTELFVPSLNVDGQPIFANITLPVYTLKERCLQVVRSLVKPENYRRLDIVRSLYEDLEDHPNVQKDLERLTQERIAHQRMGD
T1 sequence (Q15910 whole entry, looked up): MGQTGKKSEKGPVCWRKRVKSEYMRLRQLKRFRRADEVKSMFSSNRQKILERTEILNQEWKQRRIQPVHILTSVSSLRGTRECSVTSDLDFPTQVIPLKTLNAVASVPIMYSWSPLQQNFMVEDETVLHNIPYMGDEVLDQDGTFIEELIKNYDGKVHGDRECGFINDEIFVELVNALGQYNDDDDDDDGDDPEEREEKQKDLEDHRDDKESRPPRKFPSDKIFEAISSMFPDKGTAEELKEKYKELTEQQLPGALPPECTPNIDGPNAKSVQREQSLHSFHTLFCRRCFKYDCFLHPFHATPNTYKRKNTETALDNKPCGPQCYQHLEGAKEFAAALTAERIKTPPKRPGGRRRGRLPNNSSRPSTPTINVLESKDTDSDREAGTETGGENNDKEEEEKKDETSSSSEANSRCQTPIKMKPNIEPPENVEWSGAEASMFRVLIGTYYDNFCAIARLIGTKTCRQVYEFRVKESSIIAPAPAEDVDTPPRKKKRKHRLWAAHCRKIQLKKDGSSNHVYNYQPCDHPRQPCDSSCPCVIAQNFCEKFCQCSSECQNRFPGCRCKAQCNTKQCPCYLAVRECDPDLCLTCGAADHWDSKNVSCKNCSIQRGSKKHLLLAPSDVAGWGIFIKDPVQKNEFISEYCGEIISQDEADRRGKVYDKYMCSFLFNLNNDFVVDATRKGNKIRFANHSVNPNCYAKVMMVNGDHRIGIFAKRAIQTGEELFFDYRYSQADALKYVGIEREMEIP
N-lysine methyltransferase KMT5A (Homo sapiens), sequence (Q9NQR1 whole entry): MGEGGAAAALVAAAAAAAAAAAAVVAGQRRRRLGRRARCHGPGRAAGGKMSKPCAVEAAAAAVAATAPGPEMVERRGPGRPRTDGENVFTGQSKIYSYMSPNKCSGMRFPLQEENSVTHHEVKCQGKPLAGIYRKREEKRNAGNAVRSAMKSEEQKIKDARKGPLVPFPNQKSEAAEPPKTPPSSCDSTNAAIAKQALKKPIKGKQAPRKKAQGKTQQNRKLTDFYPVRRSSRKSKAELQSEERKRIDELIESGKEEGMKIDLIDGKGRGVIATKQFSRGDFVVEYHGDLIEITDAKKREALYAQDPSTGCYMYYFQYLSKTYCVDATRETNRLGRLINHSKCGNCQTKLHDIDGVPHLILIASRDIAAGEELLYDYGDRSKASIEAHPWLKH
Histone-lysine N-methyltransferase, H3 lysine-36 specific (Homo sapiens), sequence (Q96L73 whole entry): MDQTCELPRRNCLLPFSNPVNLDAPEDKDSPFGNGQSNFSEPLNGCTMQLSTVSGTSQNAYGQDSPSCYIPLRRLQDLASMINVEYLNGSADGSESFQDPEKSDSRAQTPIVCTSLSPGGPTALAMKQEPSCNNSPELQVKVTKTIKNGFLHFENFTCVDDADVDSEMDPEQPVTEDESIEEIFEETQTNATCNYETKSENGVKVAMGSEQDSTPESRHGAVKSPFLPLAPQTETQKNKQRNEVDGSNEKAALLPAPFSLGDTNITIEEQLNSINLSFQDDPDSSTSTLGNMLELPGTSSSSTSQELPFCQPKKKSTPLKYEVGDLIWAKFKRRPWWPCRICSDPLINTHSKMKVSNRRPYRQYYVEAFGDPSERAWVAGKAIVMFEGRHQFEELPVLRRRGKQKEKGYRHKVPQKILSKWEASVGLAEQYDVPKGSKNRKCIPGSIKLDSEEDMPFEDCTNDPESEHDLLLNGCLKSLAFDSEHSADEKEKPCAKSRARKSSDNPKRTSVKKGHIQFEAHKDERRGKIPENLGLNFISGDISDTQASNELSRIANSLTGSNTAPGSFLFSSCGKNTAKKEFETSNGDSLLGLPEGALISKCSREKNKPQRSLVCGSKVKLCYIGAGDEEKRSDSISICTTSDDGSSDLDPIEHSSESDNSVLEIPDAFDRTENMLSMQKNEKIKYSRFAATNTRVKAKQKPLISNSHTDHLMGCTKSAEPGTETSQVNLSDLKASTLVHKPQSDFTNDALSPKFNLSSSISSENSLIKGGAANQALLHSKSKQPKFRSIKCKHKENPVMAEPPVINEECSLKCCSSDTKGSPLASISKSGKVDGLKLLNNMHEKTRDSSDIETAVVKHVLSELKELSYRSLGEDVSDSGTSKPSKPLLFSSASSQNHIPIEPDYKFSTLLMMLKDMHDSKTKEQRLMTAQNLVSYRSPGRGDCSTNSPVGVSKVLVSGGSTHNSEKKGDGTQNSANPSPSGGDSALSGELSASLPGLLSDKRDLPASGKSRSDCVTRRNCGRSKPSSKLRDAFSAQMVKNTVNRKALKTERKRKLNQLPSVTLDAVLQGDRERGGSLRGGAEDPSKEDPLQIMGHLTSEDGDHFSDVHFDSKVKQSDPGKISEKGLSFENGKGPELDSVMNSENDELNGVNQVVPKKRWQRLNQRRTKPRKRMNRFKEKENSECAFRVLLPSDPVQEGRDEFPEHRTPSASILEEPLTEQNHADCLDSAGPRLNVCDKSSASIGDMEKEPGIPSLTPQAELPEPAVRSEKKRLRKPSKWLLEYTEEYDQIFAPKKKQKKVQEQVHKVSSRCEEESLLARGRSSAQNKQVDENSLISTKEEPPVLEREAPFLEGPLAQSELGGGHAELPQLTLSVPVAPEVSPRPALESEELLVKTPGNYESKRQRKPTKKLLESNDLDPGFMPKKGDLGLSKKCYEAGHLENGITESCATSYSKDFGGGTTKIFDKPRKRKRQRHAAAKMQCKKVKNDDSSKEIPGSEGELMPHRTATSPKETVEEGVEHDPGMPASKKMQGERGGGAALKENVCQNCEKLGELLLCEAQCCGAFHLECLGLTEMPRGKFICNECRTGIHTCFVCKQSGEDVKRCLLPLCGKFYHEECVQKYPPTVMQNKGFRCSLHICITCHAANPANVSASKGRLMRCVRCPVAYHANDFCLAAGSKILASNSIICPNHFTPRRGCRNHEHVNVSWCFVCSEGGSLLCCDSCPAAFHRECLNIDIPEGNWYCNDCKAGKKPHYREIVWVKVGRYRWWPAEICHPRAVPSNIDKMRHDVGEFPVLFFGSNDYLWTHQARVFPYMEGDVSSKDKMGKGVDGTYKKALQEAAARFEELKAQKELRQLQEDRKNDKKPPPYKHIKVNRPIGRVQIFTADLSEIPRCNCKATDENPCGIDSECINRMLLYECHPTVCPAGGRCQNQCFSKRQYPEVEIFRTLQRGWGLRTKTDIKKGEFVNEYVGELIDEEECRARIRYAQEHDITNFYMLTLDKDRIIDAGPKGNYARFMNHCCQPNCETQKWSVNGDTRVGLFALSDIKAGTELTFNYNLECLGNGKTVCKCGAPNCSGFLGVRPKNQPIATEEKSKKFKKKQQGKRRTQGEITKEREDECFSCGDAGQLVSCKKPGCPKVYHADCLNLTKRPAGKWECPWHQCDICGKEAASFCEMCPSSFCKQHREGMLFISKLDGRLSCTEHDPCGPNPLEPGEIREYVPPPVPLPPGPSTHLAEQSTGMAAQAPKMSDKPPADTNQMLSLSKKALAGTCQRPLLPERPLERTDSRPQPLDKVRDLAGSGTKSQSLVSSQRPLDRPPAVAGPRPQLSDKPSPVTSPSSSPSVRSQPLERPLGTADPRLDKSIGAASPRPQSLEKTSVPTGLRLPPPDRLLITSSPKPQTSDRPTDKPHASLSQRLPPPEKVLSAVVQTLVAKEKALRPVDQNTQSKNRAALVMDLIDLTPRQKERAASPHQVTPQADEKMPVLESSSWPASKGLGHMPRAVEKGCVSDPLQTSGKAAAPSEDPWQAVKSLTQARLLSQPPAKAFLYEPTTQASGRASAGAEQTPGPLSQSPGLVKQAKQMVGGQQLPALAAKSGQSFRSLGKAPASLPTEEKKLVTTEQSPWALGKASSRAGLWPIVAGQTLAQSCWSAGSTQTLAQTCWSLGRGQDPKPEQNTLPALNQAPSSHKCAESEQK
Protein arginine N-methyltransferase 8 (Homo sapiens), sequence (Q9NR22 2-394 limits assumed): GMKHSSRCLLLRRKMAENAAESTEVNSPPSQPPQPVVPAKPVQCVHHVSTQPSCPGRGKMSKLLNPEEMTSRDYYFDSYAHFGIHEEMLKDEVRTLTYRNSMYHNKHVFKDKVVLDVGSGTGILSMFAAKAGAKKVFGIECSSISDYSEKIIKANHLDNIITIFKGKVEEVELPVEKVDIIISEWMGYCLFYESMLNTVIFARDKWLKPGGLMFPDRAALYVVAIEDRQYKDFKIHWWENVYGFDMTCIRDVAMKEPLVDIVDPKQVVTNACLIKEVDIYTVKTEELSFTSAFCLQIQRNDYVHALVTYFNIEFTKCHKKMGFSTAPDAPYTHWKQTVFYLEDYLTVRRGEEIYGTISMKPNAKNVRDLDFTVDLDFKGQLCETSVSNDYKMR
Histone-lysine N-methyltransferase EZH2 (Homo sapiens), sequence (Q15910 whole entry, looked up): as the sequence (Q15910 whole entry, looked up) above

On to `CCN(c1cc(-c2ccc(CN3CCN(CCC(=O)NCCCCCCCCCCC(=O)N[C@H](C(=O)N4C[C@H](O)C[C@H]4C(=O)NCc4ccc(-c5scnc5C)cc4)C(C)(C)C)CC3)cc2)cc(C(=O)NCc2c(C)cc(C)[nH]c2=O)c1C)C1CCOCC1`, for which the Activity in data set [1] is 100%; in data set [13] it was 100%; in data set [14], 100%; in data set [18] it was “Non-Toxic”. For the same compound, the outcome in [2], in data set [15], in data set [16] and in data set [17] was Active. The outcome in [3] and in data set [4] was inactive. In addition, the inhibition in data set [5], in [6], in data set [7], in data set [8], in [9] and in data set [10] was under 50% throughout. Also, in [11], the inhibition was under 50%. Besides, the inhibition result (in data set [12]; in the data set on BT-549) was “Active” throughout. The IC50 was determined as 110 nM in the data set with EOL1 and 450 nM in the data set with MDA-MB-468. In addition, the plasma concentration entry in [19] is “Stable”.

Broadly, the inhibition is the drop in the measured response relative to a control, in per cent. Broadly, the IC50 is the concentration needed to halve the response being measured.

Source of the values: ChEMBL document CHEMBL5543089, “Discovery of a novel, highly potent EZH2 PROTAC degrader for targeting non-canonical oncogenic functions of EZH2” (Eur J Med Chem, 2024).
